Results reported in ChEMBL document CHEMBL1275272, “Synthesis, characterization and antimicrobial activity of some disubstituted 1,3,4-oxadiazoles carrying 2-(aryloxymethyl)phenyl moiety” (2010).
Values after ≈ are worked out from the molar mass of the structure shown.

Experiments:
Type in all cases: functional
[1] = system: Trichophyton mentagrophytes; assay: Antifungal activity against Trichophyton mentagrophytes after 16 to 18 hrs by serial dilution method; details: for MIC: Trichophyton mentagrophytes
[2] = system: Aspergillus flavus; assay: Antifungal activity against Aspergillus flavus after 16 to 18 hrs by serial dilution method; details: for MIC: Aspergillus flavus
In short: (§1)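 The test compound was dissolved in DMF and serially diluted. A standard drop of the prepared microbial culture was added to each dilution, and tubes were incubated at 37 °C for 16–18 h. MIC was taken as the highest dilution that stayed clear with no visible turbidity.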

[3] = system: Pseudomonas aeruginosa; assay: Antibacterial activity against Pseudomonas aeruginosa after 16 to 18 hrs by serial dilution method; details: for MIC: Pseudomonas aeruginosa; in short: as §1
[4] = system: Klebsiella pneumoniae; assay: Antibacterial activity against Klebsiella pneumoniae after 16 to 18 hrs by serial dilution method; details: for MIC: Klebsiella pneumoniae
[5] = system: Staphylococcus aureus; assay: Antibacterial activity against Staphylococcus aureus after 16 to 18 hrs by serial dilution method; details: for MIC: Staphylococcus aureus; in short: as §1
[6] = system: Aspergillus fumigatus; assay: Antifungal activity against Aspergillus fumigatus after 16 to 18 hrs by serial dilution method; details: for MIC: Aspergillus fumigatus
[7] = system: Escherichia coli; assay: Antibacterial activity against Escherichia coli after 16 to 18 hrs by serial dilution method; details: for MIC: Escherichia coli; in short: as §1
[8] = system: Talaromyces marneffei; assay: Antifungal activity against Penicillium marneffei after 16 to 18 hrs by serial dilution method; details: for MIC: Talaromyces marneffei; in short: as §1

SMILES | MIC [1] | MIC [2] | MIC [3] | MIC [4] | MIC [5] | MIC [6] | MIC [7] | MIC [8] | inhibition zone (IZ) [1] | inhibition zone (IZ) [2] | inhibition zone (IZ) [3] | inhibition zone (IZ) [4] | inhibition zone (IZ) [5] | inhibition zone (IZ) [6] | inhibition zone (IZ) [7] | inhibition zone (IZ) [8]
Cc1ccccc1OCc1ccccc1-c1nnc(-c2cccc(Br)c2)o1 | 25 µg/mL (≈ 59.3 µM) | 25 µg/mL (≈ 59.3 µM) | 25 µg/mL (≈ 59.3 µM) | 25 µg/mL (≈ 59.3 µM) | 25 µg/mL (≈ 59.3 µM) | 25 µg/mL (≈ 59.3 µM) | 25 µg/mL (≈ 59.3 µM) | 25 µg/mL (≈ 59.3 µM) | <10 mm | <10 mm | <10 mm | <10 mm | <10 mm | <10 mm | <10 mm | <10 mm
Cc1cccc(OCc2ccccc2-c2nnc(SCc3ccc(Cl)cc3Cl)o2)c1 | 12.5 µg/mL (≈ 27.3 µM) | 12.5 µg/mL (≈ 27.3 µM) | 6.25 µg/mL (≈ 13.7 µM) | 6.25 µg/mL (≈ 13.7 µM) | 6.25 µg/mL (≈ 13.7 µM) | 6.25 µg/mL (≈ 13.7 µM) | 6.25 µg/mL (≈ 13.7 µM) | 6.25 µg/mL (≈ 13.7 µM) | 11 mm | 11 mm | 16 mm | 16 mm | 16 mm | 16 mm | 16 mm | 16 mm
Cc1ccccc1OCc1ccccc1-c1nnc(SCc2ccc(Cl)cc2Cl)o1 | 12.5 µg/mL (≈ 27.3 µM) | 6.25 µg/mL (≈ 13.7 µM) | 6.25 µg/mL (≈ 13.7 µM) | 6.25 µg/mL (≈ 13.7 µM) | 6.25 µg/mL (≈ 13.7 µM) | 6.25 µg/mL (≈ 13.7 µM) | 12.5 µg/mL (≈ 27.3 µM) | 6.25 µg/mL (≈ 13.7 µM) | 11 mm | 16 mm | 16 mm | 16 mm | 16 mm | 16 mm | 11 mm | 16 mm
Cc1cccc(OCc2ccccc2-c2nnc(-c3cccc4ncccc34)o2)c1 | 25 µg/mL (≈ 63.5 µM) | 25 µg/mL (≈ 63.5 µM) | 25 µg/mL (≈ 63.5 µM) | 25 µg/mL (≈ 63.5 µM) | 25 µg/mL (≈ 63.5 µM) | 25 µg/mL (≈ 63.5 µM) | 25 µg/mL (≈ 63.5 µM) | 25 µg/mL (≈ 63.5 µM) | <10 mm | <10 mm | <10 mm | <10 mm | <10 mm | <10 mm | <10 mm | <10 mm
Cc1cccc(OCc2ccccc2-c2nnc(-c3ccccc3F)o2)c1 | 6.25 µg/mL (≈ 17.3 µM) | 12.5 µg/mL (≈ 34.7 µM) | 6.25 µg/mL (≈ 17.3 µM) | 6.25 µg/mL (≈ 17.3 µM) | 6.25 µg/mL (≈ 17.3 µM) | 12.5 µg/mL (≈ 34.7 µM) | 6.25 µg/mL (≈ 17.3 µM) | 6.25 µg/mL (≈ 17.3 µM) | 16 mm | 11 mm | 16 mm | 16 mm | 16 mm | 11 mm | 16 mm | 16 mm
Cc1ccccc1OCc1ccccc1-c1nn(CN2CCOCC2)c(=S)o1 | 12.5 µg/mL (≈ 31.4 µM) | 12.5 µg/mL (≈ 31.4 µM) | 12.5 µg/mL (≈ 31.4 µM) | 12.5 µg/mL (≈ 31.4 µM) | 12.5 µg/mL (≈ 31.4 µM) | 12.5 µg/mL (≈ 31.4 µM) | 12.5 µg/mL (≈ 31.4 µM) | 12.5 µg/mL (≈ 31.4 µM) | 11 mm | 11 mm | 11 mm | 11 mm | 11 mm | 11 mm | 11 mm | 11 mm
Clc1ccc(CSc2nnc(-c3ccccc3COc3ccc(Cl)cc3)o2)cc1 | 12.5 µg/mL (≈ 28.2 µM) | 12.5 µg/mL (≈ 28.2 µM) | 12.5 µg/mL (≈ 28.2 µM) | 12.5 µg/mL (≈ 28.2 µM) | 12.5 µg/mL (≈ 28.2 µM) | 12.5 µg/mL (≈ 28.2 µM) | 12.5 µg/mL (≈ 28.2 µM) | 12.5 µg/mL (≈ 28.2 µM) | 11 mm | 11 mm | 11 mm | 11 mm | 11 mm | 11 mm | 11 mm | 11 mm
Cc1ccc(OCc2ccccc2-c2nn(CN3CCOCC3)c(=S)o2)cc1 | 12.5 µg/mL (≈ 31.4 µM) | 12.5 µg/mL (≈ 31.4 µM) | 12.5 µg/mL (≈ 31.4 µM) | 12.5 µg/mL (≈ 31.4 µM) | 12.5 µg/mL (≈ 31.4 µM) | 12.5 µg/mL (≈ 31.4 µM) | 12.5 µg/mL (≈ 31.4 µM) | 12.5 µg/mL (≈ 31.4 µM) | 11 mm | 11 mm | 11 mm | 11 mm | 11 mm | 11 mm | 11 mm | 11 mm
Cc1cccc(OCc2ccccc2-c2nnc(SCc3ccc(Cl)cc3)o2)c1 | 12.5 µg/mL (≈ 29.6 µM) | 12.5 µg/mL (≈ 29.6 µM) | 12.5 µg/mL (≈ 29.6 µM) | 12.5 µg/mL (≈ 29.6 µM) | 12.5 µg/mL (≈ 29.6 µM) | 12.5 µg/mL (≈ 29.6 µM) | 12.5 µg/mL (≈ 29.6 µM) | 12.5 µg/mL (≈ 29.6 µM) | 11 mm | 11 mm | 11 mm | 11 mm | 11 mm | 11 mm | 11 mm | 11 mm
Cc1ccc(OCc2ccccc2-c2nnc(SCc3cccc(C)c3)o2)cc1 | 12.5 µg/mL (≈ 31.1 µM) | 12.5 µg/mL (≈ 31.1 µM) | 12.5 µg/mL (≈ 31.1 µM) | 12.5 µg/mL (≈ 31.1 µM) | 12.5 µg/mL (≈ 31.1 µM) | 12.5 µg/mL (≈ 31.1 µM) | 12.5 µg/mL (≈ 31.1 µM) | 12.5 µg/mL (≈ 31.1 µM) | 11 mm | 11 mm | 11 mm | 11 mm | 11 mm | 11 mm | 11 mm | 11 mm

Continued, in another order:

MIC [1] | MIC [2] | MIC [3] | MIC [4] | MIC [5] | MIC [6] | MIC [7] | MIC [8] | SMILES | inhibition zone (IZ) [1] | inhibition zone (IZ) [2] | inhibition zone (IZ) [3] | inhibition zone (IZ) [4] | inhibition zone (IZ) [5] | inhibition zone (IZ) [6] | inhibition zone (IZ) [7] | inhibition zone (IZ) [8]
6.25 µg/mL (≈ 12.7 µM) | 6.25 µg/mL (≈ 12.7 µM) | 6.25 µg/mL (≈ 12.7 µM) | 6.25 µg/mL (≈ 12.7 µM) | 6.25 µg/mL (≈ 12.7 µM) | 6.25 µg/mL (≈ 12.7 µM) | 6.25 µg/mL (≈ 12.7 µM) | 6.25 µg/mL (≈ 12.7 µM) | FC(F)(F)c1cccc(NCn2nc(-c3ccccc3COc3ccc(Cl)cc3)oc2=S)c1 | 16 mm | 16 mm | 16 mm | 16 mm | 16 mm | 16 mm | 16 mm | 16 mm
25 µg/mL (≈ 66.3 µM) | 25 µg/mL (≈ 66.3 µM) | 25 µg/mL (≈ 66.3 µM) | 25 µg/mL (≈ 66.3 µM) | 25 µg/mL (≈ 66.3 µM) | 25 µg/mL (≈ 66.3 µM) | 25 µg/mL (≈ 66.3 µM) | 25 µg/mL (≈ 66.3 µM) | Cc1cccc(OCc2ccccc2-c2nnc(-c3ccc(Cl)cc3)o2)c1 | <10 mm | <10 mm | <10 mm | <10 mm | <10 mm | <10 mm | <10 mm | <10 mm
6.25 µg/mL (≈ 13.3 µM) | 6.25 µg/mL (≈ 13.3 µM) | 6.25 µg/mL (≈ 13.3 µM) | 6.25 µg/mL (≈ 13.3 µM) | 6.25 µg/mL (≈ 13.3 µM) | 6.25 µg/mL (≈ 13.3 µM) | 6.25 µg/mL (≈ 13.3 µM) | 6.25 µg/mL (≈ 13.3 µM) | Cc1ccc(OCc2ccccc2-c2nn(CNc3cccc(C(F)(F)F)c3)c(=S)o2)cc1 | 16 mm | 16 mm | 16 mm | 16 mm | 16 mm | 16 mm | 16 mm | 16 mm
25 µg/mL (≈ 61.1 µM) | 25 µg/mL (≈ 61.1 µM) | 25 µg/mL (≈ 61.1 µM) | 25 µg/mL (≈ 61.1 µM) | 25 µg/mL (≈ 61.1 µM) | 25 µg/mL (≈ 61.1 µM) | 25 µg/mL (≈ 61.1 µM) | 25 µg/mL (≈ 61.1 µM) | Clc1ccc(OCc2ccccc2-c2nnc(SCc3ccccc3)o2)cc1 | <10 mm | <10 mm | <10 mm | <10 mm | <10 mm | <10 mm | <10 mm | <10 mm
25 µg/mL (≈ 55.3 µM) | 25 µg/mL (≈ 55.3 µM) | 25 µg/mL (≈ 55.3 µM) | 25 µg/mL (≈ 55.3 µM) | 25 µg/mL (≈ 55.3 µM) | 25 µg/mL (≈ 55.3 µM) | 25 µg/mL (≈ 55.3 µM) | 25 µg/mL (≈ 55.3 µM) | Cc1ccc(OCc2ccccc2-c2nn(CNc3cc(C)ccc3Cl)c(=S)o2)cc1 | <10 mm | <10 mm | <10 mm | <10 mm | <10 mm | <10 mm | <10 mm | <10 mm
6.25 µg/mL (≈ 13.3 µM) | 6.25 µg/mL (≈ 13.3 µM) | 6.25 µg/mL (≈ 13.3 µM) | 6.25 µg/mL (≈ 13.3 µM) | 6.25 µg/mL (≈ 13.3 µM) | 6.25 µg/mL (≈ 13.3 µM) | 6.25 µg/mL (≈ 13.3 µM) | 6.25 µg/mL (≈ 13.3 µM) | Cc1ccccc1OCc1ccccc1-c1nn(CNc2cccc(C(F)(F)F)c2)c(=S)o1 | 16 mm | 16 mm | 16 mm | 16 mm | 16 mm | 16 mm | 16 mm | 16 mm
25 µg/mL (≈ 68.9 µM) | 25 µg/mL (≈ 68.9 µM) | 25 µg/mL (≈ 68.9 µM) | 25 µg/mL (≈ 68.9 µM) | 25 µg/mL (≈ 68.9 µM) | 25 µg/mL (≈ 68.9 µM) | 25 µg/mL (≈ 68.9 µM) | 25 µg/mL (≈ 68.9 µM) | Clc1ccc(OCc2ccccc2-c2nnc(-c3ccccc3)o2)cc1 | <10 mm | <10 mm | <10 mm | <10 mm | <10 mm | <10 mm | <10 mm | <10 mm
